Assay results taken from ChEMBL document CHEMBL1671747, “Efficacy and safety of intravenous peramivir for treatment of seasonal influenza virus infection” (Antimicrob Agents Chemother, 2010).
Calls of active or inactive are those of the source. No cut-off for these calls is given here.

Key:
Homo sapiens [1] = assay: Toxicity in human patient infected with Influenza virus assessed as beta-N-Acetyl-D-glucosaminidase at 600 mg, iv; type: organism-based; settings: in vivo
Method in brief: (§1)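 One IV dose of 300 or 600 mg or placebo was given to adults with influenza. Blood (hematology, biochemistry) and urine (including NAG, β2- and α1-microglobulin, protein) were sampled at baseline, day 3 and day 14 by blinded technicians. Adverse-event incidence versus placebo was compared by Fisher's exact test.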

Homo sapiens [2] = assay: Toxicity in human patient infected with Influenza virus assessed as urine containing albumine at 600 mg, iv; type: organism-based; settings: in vivo
Method in brief: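 Subjects received a single intravenous peramivir dose (300 or 600 mg) or placebo, infused over a median of 0.63 h. Urinalysis covered protein, albumin and sediment, among other analytes. Urine was collected at baseline and on days 3 and 14 and tested by blinded technicians. Incidence in the safety population (n = 298 treated) was compared with placebo by Fisher's exact test.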

Homo sapiens [3] = assay: Toxicity in human patient infected with Influenza virus assessed as decrease in total Protein at 600 mg, iv; type: organism-based; settings: in vivo; method in brief: as §1
Homo sapiens [4] = assay: Toxicity in human patient infected with Influenza virus assessed as lymphocyte morphology abnormal at 600 mg, iv; type: organism-based; settings: in vivo
Method in brief: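 Adults with seasonal influenza received one intravenous infusion of peramivir (300 or 600 mg) or matching placebo; the median infusion lasted 0.63 h. Blood for haematology, including the white-cell differential, was taken at baseline and on days 3 and 14. Tests were run by blinded technicians. Adverse-event incidence in the 298-subject safety population was compared with placebo by Fisher's exact test.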

Homo sapiens [5] = assay: Toxicity in human patient infected with Influenza virus assessed as nasopharyngitis at 600 mg, iv; type: organism-based; settings: in vivo
Method in brief: (§2)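 In this randomized trial, subjects received a single intravenous infusion of peramivir (300 mg or 600 mg) or matching placebo; the median infusion lasted 0.63 h. Subjects were followed at visits on days 1, 2 (optional), 3, 5, 9 and 14. Adverse-event incidences across the 298 treated subjects were compared with placebo using Fisher's exact test.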

Homo sapiens [6] = assay: Toxicity in human patient infected with Influenza virus assessed as increase in blood phosphate at 600 mg, iv; type: organism-based; settings: in vivo; method in brief: as §1
Influenza A virus [7] = assay: Antiviral activity against Influenza A virus H3N2 infected in human patient assessed as alleviation time of symptoms at 300 mg, iv (reference value: 81 hrs); type: functional
Influenza A virus [8] = assay: Antiviral activity against Influenza A virus H3N2 infected in human patient assessed as alleviation time of symptoms at 600 mg, iv (reference value: 81 hrs); type: functional
[9] = test system: unidentified influenza virus; assay: Antiviral activity against Influenza virus infected in human patient assessed as reduction in fever at 300 mg, iv after 24 hrs; type: functional, organism-based
Method in brief: (§3)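 A single IV dose of 300 or 600 mg or placebo was given to adults with seasonal influenza. The outcome was the proportion of subjects with postbaseline normal temperature (<37.0°C). Groups were compared by Mantel-Haenszel test stratified for smoking and baseline composite symptom score.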

[10] = test system: unidentified influenza virus; assay: Antiviral activity against Influenza virus infected in human patient assessed as reduction in fever at 600 mg, iv after 24 hrs; type: functional, organism-based; method in brief: as §3
Influenza A virus [11] = assay: Antiviral activity against influenza A virus H1N1 infected in MDCK cells assessed as inhibition of neuraminidase activity by fluorimetric assay; type: functional, organism-based
Method in brief: (§4)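 Viruses were isolated from baseline patient swabs on MDCK cells. Neuraminidase inhibition was measured by a standard fluorometric assay. IC50 came from plotting percent inhibition of neuraminidase activity against inhibitor concentration, reported as mean ± SD of three independent experiments.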

Influenza A virus [12] = assay: Antiviral activity against influenza A virus H3N2 infected in MDCK cells assessed as inhibition of neuraminidase activity by fluorimetric assay; type: functional, organism-based; method in brief: as §4
Influenza A virus [13] = assay: Antiviral activity against influenza A virus infected in MDCK cells assessed as inhibition of neuraminidase activity by fluorimetric assay; type: functional, organism-based; method in brief: as §4
Influenza B virus = assay: Antiviral activity against influenza B virus infected in MDCK cells assessed as inhibition of neuraminidase activity by fluorimetric assay; type: functional, organism-based; method in brief: as §4
Influenza A virus [14] = assay: Antiviral activity against Influenza A virus H1N1 infected in human patient assessed as alleviation time of symptoms at 300 mg, iv (reference value: 81.4 hrs); type: functional
Influenza A virus [15] = assay: Antiviral activity against Influenza A virus H1N1 infected in human patient assessed as alleviation time of symptoms at 600 mg, iv (reference value: 81.4 hrs); type: functional
[16] = test system: unidentified influenza virus; assay: Antiviral activity against Influenza virus infected in human patient assessed as resumption time of usual activities at 300 mg, iv; type: functional
Homo sapiens [17] = assay: Toxicity in human patient infected with Influenza virus assessed as occurrence of bronchitis at 300 mg, iv; type: organism-based; settings: in vivo; method in brief: as §2
Homo sapiens [18] = assay: Toxicity in human patient infected with Influenza virus assessed as occurrence of otitis at 600 mg, iv; type: organism-based; settings: in vivo; method in brief: as §2
[19] = test system: unidentified influenza virus; assay: Antiviral activity against Influenza virus infected in human patient assessed as decrease in virus-positive patients at 300 mg, iv on day 3; type: functional
Method in brief: (§5)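 Nasal and throat swabs were taken at baseline and on days 2, 3, 5 and 9, held in 2 ml transport medium, and titrated on MDCK cells in triplicate: 10-fold dilutions, 3 μg/ml trypsin, 1 h adsorption, washes, then 3 days at 37°C. CPE gave TCID50/ml by Spearman-Karber; positive meant ≥1.1 log10 TCID50/ml. Proportions were compared by Mantel-Haenszel test stratified for smoking and baseline score.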

[20] = test system: unidentified influenza virus; assay: Antiviral activity against Influenza virus infected in human patient assessed as decrease in virus-positive patients at 600 mg, iv on day 3; type: functional; method in brief: as §5
[21] = test system: unidentified influenza virus; assay: Antiviral activity against Influenza virus infected in human patient assessed as decrease in virus-positive patients at 300 mg, iv on day 9; type: functional; method in brief: as §5
[22] = test system: unidentified influenza virus; assay: Antiviral activity against Influenza virus infected in human patient assessed as decrease in virus-positive patients at 600 mg, iv on day 9; type: functional; method in brief: as §5
Homo sapiens [23] = assay: Toxicity in human patient infected with Influenza virus assessed as occurrence of diarrhea at 300 mg, iv; type: organism-based; settings: in vivo; method in brief: as §2
Homo sapiens [24] = assay: Toxicity in human patient infected with Influenza virus assessed as occurrence of diarrhea at 600 mg, iv; type: organism-based; settings: in vivo; method in brief: as §2
Homo sapiens [25] = assay: Toxicity in human patient infected with Influenza virus assessed as occurrence of nausea at 300 mg, iv; type: organism-based; settings: in vivo; method in brief: as §2
Homo sapiens [26] = assay: Toxicity in human patient infected with Influenza virus assessed as occurrence of nausea at 600 mg, iv; type: organism-based; settings: in vivo; method in brief: as §2
Homo sapiens [27] = assay: Toxicity in human patient infected with Influenza virus assessed as prolongation of electrocardiogram QT interval at 300 mg, iv; type: organism-based; settings: in vivo
Homo sapiens [28] = assay: Toxicity in human patient infected with Influenza virus assessed as increase in blood glucose level at 600 mg, iv; type: organism-based; settings: in vivo; method in brief: as §1
Homo sapiens [29] = assay: Toxicity in human patient infected with Influenza virus assessed as increase in blood creatinine level at 600 mg, iv; type: organism-based; settings: in vivo; method in brief: as §1
Plasma [30] = assay: Plasma concentration in human at 300 mg, iv; type: ADME
Method in brief: (§6)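 Subjects received a single IV infusion of 300 or 600 mg (mean 5.0 or 10.0 mg/kg; median infusion 0.63 h). Plasma was sampled just before the infusion ended, and on days 2 and 3. Samples were deproteinized and run on C18 LC/MS-MS. Values are medians at end of infusion, 18–24 h and 36–48 h after infusion.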

Plasma [31] = assay: Plasma concentration in human at 600 mg, iv; type: ADME; method in brief: as §6
Plasma [32] = assay: Plasma concentration in human at 300 mg, iv after 18 to 24 hrs; type: ADME, organism-based; settings: in vivo; method in brief: as §6
Plasma [33] = assay: Plasma concentration in human at 600 mg, iv after 18 to 24 hrs; type: ADME, organism-based; settings: in vivo; method in brief: as §6
Plasma [34] = assay: Plasma concentration in human at 300 mg, iv after 36 to 48 hrs; type: ADME, organism-based; settings: in vivo; method in brief: as §6

With `CCC(CC)[C@H](NC(C)=O)[C@@H]1[C@H](O)[C@@H](C(=O)O)C[C@H]1NC(=N)N` [PERAMIVIR ANHYDROUS] the Activity (Homo sapiens [1]) was “Toxic”, the Activity (Homo sapiens [2]) was “Toxic” and the Activity (Homo sapiens [3]) was “Toxic”. The Activity (Homo sapiens [4]) was “Toxic”, the Activity (Homo sapiens [5]) was “Toxic” and the Activity (Homo sapiens [6]) was “Toxic”. The Time (Influenza A virus [7]) was 76.1 h, the Time (Influenza A virus [8]) was 50.5 h and the Activity [9] was “Active”. For the same compound, the Activity [10] was “Active”, the IC50 (Influenza A virus [11]) was 9.43 nM and the IC50 (Influenza A virus [12]) was 3.51 nM. It also gave an IC50 (Influenza A virus [13]) of 1.72 nM, an IC50 (Influenza B virus) of 3 nM and a Time (Influenza A virus [14]) of 52.5 h. It also gave a Time (Influenza A virus [15]) of 62.6 h, a Time [16] of 125.6 h and an Activity (Homo sapiens [17]) of 3%. The Activity (Homo sapiens [18]) was 1%, the “inhibition (INH)” value [19] was 36.8% and the “inhibition (INH)” value [20] was 25.8%. For the same compound, the “inhibition (INH)” value [21] was 0%, the “inhibition (INH)” value [22] was 1.1% and the Activity (Homo sapiens [23]) was 14.1%. For the same compound, the Activity (Homo sapiens [24]) was 15.2%, the Activity (Homo sapiens [25]) was 3% and the Activity (Homo sapiens [26]) was 6.1%. The Activity (Homo sapiens [27]) was 2%, the Activity (Homo sapiens [28]) was “Toxic” and the Activity (Homo sapiens [29]) was “Toxic”. The Cp (Plasma [30]) was 18100 ng/mL, the Cp (Plasma [31]) was 36300 ng/mL and the Cp (Plasma [32]) was 14.8 ng/mL. For the same compound, the Cp (Plasma [33]) was 32.8 ng/mL and the Cp (Plasma [34]) was 5.01 ng/mL.
